In article PMC8929370 (Pharmacology Research & Perspectives, 2022):
pEC50, pKi: −log10 of the molar value.

Tests used:
[1] = biological target: human CB1 (hCB1) receptor (Homo sapiens, UniProt P21554); type: binding; conditions: for Rank order (affinity): rank of pKi among EG-018 and 13 analogues
human CB1 [2] = biological target: T1, human CB1 (Homo sapiens, UniProt P21554); assay: Inhibition of FSK-stimulated cAMP; type: cell-based; conditions: for Emax: HEK293, read-out: E MAX (±SEM), %; for Rank order efficacy: cAMP inhibition efficacy ranking
T1 sequence (P21554 whole entry): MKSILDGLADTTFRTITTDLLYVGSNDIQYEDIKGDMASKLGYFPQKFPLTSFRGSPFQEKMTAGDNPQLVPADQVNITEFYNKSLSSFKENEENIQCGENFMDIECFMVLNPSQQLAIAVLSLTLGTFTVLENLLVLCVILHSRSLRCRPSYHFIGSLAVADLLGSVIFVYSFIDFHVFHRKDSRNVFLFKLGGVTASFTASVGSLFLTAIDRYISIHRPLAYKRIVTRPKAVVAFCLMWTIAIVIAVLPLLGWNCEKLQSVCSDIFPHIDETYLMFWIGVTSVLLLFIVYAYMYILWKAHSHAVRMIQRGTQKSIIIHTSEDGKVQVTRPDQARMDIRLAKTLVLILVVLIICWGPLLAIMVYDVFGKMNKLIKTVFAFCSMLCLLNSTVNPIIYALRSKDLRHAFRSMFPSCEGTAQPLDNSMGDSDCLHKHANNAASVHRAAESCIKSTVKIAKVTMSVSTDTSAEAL

human CB1 [3] = biological target: T1, human CB1; assay: [35S]GTPγS binding in P2 membranes of HEK293 cells expressing hCB1; type: biochemical; conditions: for Rank order efficacy: [35S]-GTPγS efficacy ranking; for Emax: read-out: E MAX (±SEM), %
human CB1 [4] = biological target: T1, human CB1; assay: Phospho-ERK AlphaLISA assay in 3HA-hCB1 HEK cells; type: cell-based; conditions: 10 µM alone
Procedure, shortened: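 3HA-hCB1 HEK cells were plated at 2.5e4/well on poly-D-lysine-coated plates and serum-starved overnight after ~24 h in serum-free high-glucose DMEM with 1 mg/ml BSA. Drugs were made at 2x, prewarmed and dispensed in a 37°C waterbath, staggered so all stimulations ended together. The time course used 31.6 µM. Cells were lysed on ice and pERK read by AlphaLISA SureFire Ultra, in technical duplicate or quadruplicate.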

Sequence of human CB1 (hCB1) receptor (P21554 whole entry): as above

SMILES | pKi [1] | Rank order (affinity) [1] | pEC50 (human CB1 [2]) | Emax (human CB1 [2]) [%] | Rank order efficacy (human CB1 [2]) | pEC50 (human CB1 [3]) | Rank order efficacy (human CB1 [3]) | Emax (human CB1 [3]) [%] | right-shift in the potency of the CP55940 response (cAMP) (human CB1 [2]; 10 µM antagonist, E MAX not reduced) | agonist response in pERK by compound alone (human CB1 [4]) | inverse agonism in cAMP assay (human CB1 [2]; concentration-response, compared to SR141716A)
O=C(c1ccc2c(c1)c1ccccc1n2CCCCCO)c1cccc2ccccc12 [Compound 045] | 6.78 | 9 | 6.83 | 34.9 | 9 | 6.59 | 12 | 81.9 | – | – | –
Cc1ccc(C(=O)c2ccc3c(c2)c2ccccc2n3CCN2CCOCC2)c2ccccc12 [Compound 141, (9-(2-(Morpholin-4-yl)ethyl)-9H-carbazol-3-yl)(4-methylnaphthalen-1-yl)methanone] | 6.83 | 8 | 7.08 | 38.7 | 7 | 6.45 | 8 | 106 | – | – | –
O=C(c1ccc2c(c1)c1ccccc1n2CCN1CCOCC1)c1cc2ccccc2[nH]1 [Compound 142, (9-(2-(Morpholin-4-yl)ethyl)-9H-carbazol-3-yl)(1H-indol-2-yl)methanone] | – | 14 | 5.92 | 31.5 | 13 | 5.21 | 6 | 123 | – | – | –
O=C(c1ccc2c(c1)c1ccccc1n2CCN1CCOCC1)c1cc2ccccc2o1 [Compound 146, 1-Benzofuran-2-yl(9-(2-(morpholin-4-yl)ethyl)-9H-carbazol-3-yl)methanone] | 6.53 | 11 | 6.45 | 38.5 | 8 | – | – | – | – | – | –
O=C(c1ccc2c(c1)c1ccccc1n2CCN1CCOCC1)c1ccnc2ccccc12 [Compound 157, (9-(2-(Morpholin-4-yl)ethyl)-9H-carbazol-3-yl)(quinoline-4-yl)methanone] | 6.23 | 13 | 7.04 | 13.1 | 14 | 6.59 | 10 | 88.2 | approximately 1 log unit | not driving an agonist response in pERK | –
O=C(NN1CCCCC1)c1nn(-c2ccc(Cl)cc2Cl)c2c1CCCc1cc(Cl)ccc1-2 [NESS‐0327, reference compound] | – | – | – | – | – | – | – | – | – | – | approximately equivalent inverse agonism to SR141716A
